Beta apoptosis = inhibitors of cytokine-induced beta cell apoptosis, primary screen, luminescence | INS-1E cytokine-induced death, ATP luminescence, 48 h; percent of positive-control rescue, neutral wells zero | protection from apoptosis, % (no concentration beside the values) | 300,000 tested, 0.8% active | AID 435005, 2010;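 active = Every replicate reaches about 75%, or at least half do and their mean reaches it too, limit read from the data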;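 note: higher means more ATP so stronger rescue from cytokine killing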
NR3A LBD binder = binders of NR3A ligand-binding domain, primary screen, biophysical, differential scanning fluorimetry, uHTS; Glutamate receptor ionotropic, NMDA 3A (GRIN3A) ligand-binding domain; NR3A LBD differential scanning fluorimetry, Tm shift; 0% = protein alone, 100% = glycine-bound protein; Tm shift relative to glycine control, % at 25 µM; 340,000 tested, 2.5% active; AID 1259313, 2017;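 active = melting temperature shift of at least 10% of the positive control shift, at one fixed dose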
PREPL inh = PREPL enzyme inhibitors, primary screen, biochemical, fluorescence polarization | Prolyl endopeptidase-like (Homo sapiens), Q4J6C6 | recombinant PREPL, fluorescence polarization activity-based probe | inhibition, % at 5.96 µM | 320,000 tested, 0.68% active | AID 2751, 2010
Target sequence (Q4J6C6 whole entry, looked up): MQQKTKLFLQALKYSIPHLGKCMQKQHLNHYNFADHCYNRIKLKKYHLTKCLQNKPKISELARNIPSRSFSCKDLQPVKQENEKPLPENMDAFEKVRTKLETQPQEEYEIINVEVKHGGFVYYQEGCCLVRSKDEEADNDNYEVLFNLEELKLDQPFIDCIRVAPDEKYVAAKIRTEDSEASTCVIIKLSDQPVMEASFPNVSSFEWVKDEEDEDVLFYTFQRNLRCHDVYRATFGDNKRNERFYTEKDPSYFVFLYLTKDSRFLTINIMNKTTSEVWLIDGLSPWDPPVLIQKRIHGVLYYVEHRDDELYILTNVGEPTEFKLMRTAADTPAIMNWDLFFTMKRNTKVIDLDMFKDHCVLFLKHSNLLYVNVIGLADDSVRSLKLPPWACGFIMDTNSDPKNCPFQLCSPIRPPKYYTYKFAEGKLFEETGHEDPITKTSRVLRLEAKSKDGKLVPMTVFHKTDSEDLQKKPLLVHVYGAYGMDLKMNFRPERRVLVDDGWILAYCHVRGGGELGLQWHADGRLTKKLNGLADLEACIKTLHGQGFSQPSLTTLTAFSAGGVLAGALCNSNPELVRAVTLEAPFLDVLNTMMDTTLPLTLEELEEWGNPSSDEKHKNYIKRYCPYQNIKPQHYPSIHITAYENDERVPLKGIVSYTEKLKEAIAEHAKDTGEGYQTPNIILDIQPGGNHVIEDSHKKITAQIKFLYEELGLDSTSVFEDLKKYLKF
T cruzi repl = inhibitors of intracellular T. cruzi growth, primary screen, luminescence, NIH3T3 host cells; 300,000 tested, 1.4% active; T. cruzi beta-gal in NIH3T3, 90 h; inhibition, % (concentration not given with the values); AID 1885, 2009;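 active = mean inhibition across valid replicates above about 55%, limit read from the data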;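 note: signal also drops with host cell toxicity which is not excluded here; higher percent means less beta-gal luminescence so fewer parasites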
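Material: NIH/3T3 host cells with β-galactosidase reporter T. cruzi; Input: 5,000 host fibroblasts per well; Medium: DMEM, 2% fetal bovine serum; Compound: 50 nL DMSO compound solution per well; Schedule: 3 h host attachment, then at least 90 h co-culture; Detection: luminescent β-galactosidase signal after 60 min lysis.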
CHOP inhibitor = inhibitors of CHOP promoter induction, primary screen, cell-based, unfolded protein response, luciferase reporter; CHO-K1 CHOP-promoter luciferase, tunicamycin-induced, 15-18 h; inhibition, % at 10 µM; AID 2732, 2010; 220,000 tested, 3.8% active;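 active = compounds that reduced the stress-induced luciferase reporter signal by more than about 70% of percent inhibition, limit read from the data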
CSC inhib = cancer stem cell viability inhibitors, primary screen, luminescence. cancer stem cell-like cells viability. inhibition, % at 7.5 µM. 300,000 tested, 1.1% active; in the data active = inhibition above about 75%; tested in HMLE shEcad cells
PREPL inh cf = human PREPL enzyme inhibitors, confirmation, biochemical, fluorescence polarization; recombinant PREPL, fluorescence polarization activity probe; inhibition, % at 5.96 µM; 2,000 tested, 67% active; shares compounds with PREPL inh; AID 2803, 2010
Large screens that a line does not name were inactive (follow-up assays come after a bar, where shown). Shown are actives, neighbours in structure and some others; about 6.7% of the full set was active somewhere. Cut-off read from the data, not from the text of the source, unless noted: active = inhibition above about 43%; inactive = the rest.

CN(C)c1ccc(/C=N/NC(=S)NCc2ccccc2)cc1	PREPL inh 51 (no result: Beta apoptosis) | PREPL inh cf 55
Cc1csc(CN(C)C(=O)CC2C(=O)NCCN2Cc2ccc(Cl)c(F)c2)n1 (centres undefined)	none (no result: CHOP inhibitor)
O=C(N/N=C/c1cc([N+](=O)[O-])ccc1O)Nc1ccccc1	none
N#CC1=C(Nc2ccccc2)SC=C(c2ccc(F)cc2)N=C1N1CCOCC1	PREPL inh 52 (no result: NR3A LBD binder, T cruzi repl) | PREPL inh cf inactive
c1cncc(CNc2ccc3c(c2)OCO3)c1	PREPL inh 44 | PREPL inh cf 52
COc1ccc(-c2cc(C(=O)N3CCCc4ccccc43)no2)cc1	none
Cc1cc[n+](CC(=O)c2ccccc2)c2ccccc12	Beta apoptosis 117, PREPL inh 60 | PREPL inh cf inactive
Cc1cc(Cn2nc(C(=O)NCc3cccc(C(F)(F)F)c3)cc2-c2ccccc2)on1	none (no result: T cruzi repl, CHOP inhibitor)
Cc1ccc(/C=C2\SC(=S)N(CCC(=O)NNC(=O)c3cccnc3)C2=O)cc1	none
O=C(Nc1cccc(O)c1)c1ccccc1	none
CN(c1ccccc1)c1nc(N2CCCC2)nc(-n2ccnc2)n1	none
COc1cccc(C2CC(c3ccc(C)cc3)Nc3nc(N)nn32)c1 (centres undefined)	PREPL inh 49 (no result: CSC inhib) | PREPL inh cf 51
COc1ccc(NC(=S)Nc2ccc3nccnc3c2)cc1	none
Cc1cc(C)cc(N(CCC(=O)Nc2nnc(C)s2)S(=O)(=O)c2ccc(Cl)cc2)c1	none
O=c1[nH]c2ccc(NCc3ccccc3OCc3ccc(Cl)cc3)cc2[nH]1	PREPL inh 72.5 (no result: CHOP inhibitor) | PREPL inh cf 73.1
Cc1cc(C)cc(N(CCC#N)C(=O)COC(=O)CCc2c[nH]c3ccccc23)c1	PREPL inh 46 (no result: T cruzi repl, CHOP inhibitor) | PREPL inh cf inactive
N#CC1=C(N)N(c2ccccc2)C(c2ccccc2)C1(C#N)C#N (centres undefined)	PREPL inh 46 (no result: CHOP inhibitor) | PREPL inh cf inactive
COc1ccc(C(=O)c2coc3ccc(O)c(CN4CCCC4)c23)cc1	PREPL inh 55 | PREPL inh cf 54
O=C(Nc1ccc(Cl)cc1)Nc1ccc2c(c1)N1CCN=C1S2	NR3A LBD binder 13.6, PREPL inh 58.2 (no result: CSC inhib) | PREPL inh cf inactive
Cc1ccc(-c2cc(C(=O)N/N=C/c3ccc([N+](=O)[O-])o3)c3ccccc3n2)o1	none (no result: PREPL inh, T cruzi repl, CHOP inhibitor)
COc1cccc(C(=O)OCC(=O)NCC2CCCO2)c1 (centres undefined)	none (no result: T cruzi repl, CHOP inhibitor)
CC(C)OC(=O)c1cc2c(ccn2C)n1CC(=O)N1CCC(Cc2ccccc2)CC1	PREPL inh 43.9, CHOP inhibitor 70.2 | PREPL inh cf inactive
O=C(CCNC(=O)C1CCN(S(=O)(=O)c2ccccc2)CC1)Nc1ccccc1	none (no result: Beta apoptosis, CHOP inhibitor)
c1ccc(-c2nc(N3CCCCCC3)c3ccccc3n2)nc1	Beta apoptosis 123, PREPL inh 68, T cruzi repl 63 (no result: CHOP inhibitor) | PREPL inh cf 65
Cc1ccc(OCCn2cc(/C=N/NC(=O)c3ccncc3)c3ccccc32)cc1	PREPL inh 52.3 | PREPL inh cf 64.7
COc1cc2cc3c(N)c(C(=O)NCc4ccco4)sc3nc2cc1OC	PREPL inh 46 | PREPL inh cf 57
Fc1ccc(CNc2ccc(N3CCN(Cc4ccccc4)CC3)cc2)cc1	PREPL inh 46 (no result: CHOP inhibitor) | PREPL inh cf inactive
Cc1ccc(C(=O)N/N=C/c2cccc(OC(=O)/C=C/c3ccco3)c2)cn1	none
COc1ccccc1NS(=O)(=O)c1cc(NC(=O)c2ccc3ccccc3n2)ccc1Cl	none
Cc1ccc(N(CC(=O)NCC2CCCO2)C(=O)CCC(=O)Nc2nccs2)cc1 (centres undefined)	PREPL inh 43 (no result: CHOP inhibitor) | PREPL inh cf inactive
COCCCn1c(=O)/c(=C/c2ccccc2OC(F)F)s/c1=C(\C#N)C(=O)NCCOC	none (no result: Beta apoptosis, PREPL inh, T cruzi repl, CHOP inhibitor, CSC inhib)
CC[C@@H](C)[C@@H]1CN([C@@H](C)CN2CCC[C@H]2CN2C(N)=NC[C@@H]2Cc2ccccc2)C(=N)N1CCCC1CCCC1	PREPL inh 44 (no result: T cruzi repl, CHOP inhibitor) | PREPL inh cf 50
CS(=O)(=O)c1ccccc1-c1nnc(NC(=O)c2ccc3ncsc3c2)o1	none (no result: CHOP inhibitor)
Cc1ccc(NC(=O)N2CCOCC2)c(C)c1	PREPL inh 87.3 | PREPL inh cf inactive
O=C(C[n+]1cc(-c2ccccc2)n2c1CCCCC2)c1ccc(Br)cc1	PREPL inh 54 | PREPL inh cf inactive
O=C(Nc1ccc(Cl)c(Cl)c1)Nc1ccc([N+](=O)[O-])cn1	none
CNC[C@@H]1Oc2ccc(NC(=O)Nc3cccc4ccccc34)cc2C(=O)N([C@@H](C)CO)C[C@@H]1C	PREPL inh 49.6 (no result: NR3A LBD binder, T cruzi repl, CHOP inhibitor) | PREPL inh cf 46.1
CC1(NC(=O)CCc2nc3ccccc3c(=O)[nH]2)CCS(=O)(=O)C1 (centres undefined)	none (no result: CHOP inhibitor)
COc1ccc(-n2nc3c(N4CCC(C(=O)NCCc5ccccc5C)CC4)nnc(C)c3c2C)cc1	PREPL inh 52, CSC inhib inconclusive (no result: CHOP inhibitor) | PREPL inh cf inactive

Screens: PubChem, several laboratories
